Consider three molecules from article PMC4721638 (Integrative biology : quantitative biosciences from nano to …, 2015).

Experiment [1] deals with T1, RHAMM:HA interaction, immobilized recombinant RHAMM (Mus musculus, UniProt Q00547).
T1 sequence (Q00547 with tags, fused parts or gaps): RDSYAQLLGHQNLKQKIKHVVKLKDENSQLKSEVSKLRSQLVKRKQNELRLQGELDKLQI
The experiment is described as follows: Competitive ELISA, fluorescein-labelled peptides vs HA. As to conditions: summary of the competitive ELISA results. Type of experiment: binding. Background: An ELISA detects its analyte on a solid surface through an enzyme-linked reagent.

For experiment [2], the system named is PC3MLN4 cells. The experiment is described as follows: Anchorage independent growth. The experiment is classed as cell-based, human.
Experiment [3] has as its system PC3MLN4 cells. The experiment is described as follows: Cell invasion assay. The experiment is classed as cell-based, human. The conditions noted are these: 10 µg/mL, 48 hrs, compared to scrambled peptide control. Put shortly:
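Gelatin invadopodia assay: PC3MLN4 cells are plated at 50% confluency on Cy3-gelatin-coated chamber slides in growth medium with test peptide or scrambled control peptide (10 µg/mL each). After 48 h, cells are fixed, stained with FITC-phalloidin and DAPI, and imaged by confocal microscopy to assess degradation of the fluorescent matrix.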

The test system of experiment [4] is PC3MLN4 cells. The experiment is described as follows: Cell adhesion on invasion assay substrates. The experiment is classed as cell-based, human. The conditions noted are these: PC3MLN4 on the invasion assay substrates (not shown).
In experiment [5] the target is T2, peptide 10b (EEDFGEEAEEEA).
T2 peptide: Ac-C[Ahx]EEDFGEEAEEEA-NH2
The experiment is described as follows: SPR. On the technique in general: Surface plasmon resonance follows binding to a sensor surface in real time, without labels.

In experiment [6] the target is T3, peptide 14b (FTEAESNMNDLV).
T3 peptide: Ac-C[Ahx]FTEAESNMNDLV-NH2
The experiment is described as follows: SPR.

Experiment [7] deals with T4, peptide 2b (VEGEGEEEGEEY).
T4 peptide: Ac-C[Ahx]VEGEGEEEGEEY-NH2
The experiment is described as follows: SPR.

[ ]: non-standard residue; d: D form. Ahx = NCCCCCC(=O)O

For EAFEDEEEEIDG [12a], the “Overall efficiency at competing with HA for binding to RHAMM” value in experiment [1] is recorded as “most efficient at competing with HA”.

On to FTEAESNMNDLV [14a], for which the “Overall efficiency at competing with HA for binding to RHAMM” value in experiment [1] is reported as “most efficient at competing with HA”. Also, the “Effect on anchorage independent proliferation” value in experiment [2] was “marginal effects”. Moreover, the “Inhibition of the ability to degrade collagen” value in experiment [3] stood at 80%. For the same molecule, the “Inhibition of cell adhesion” value in experiment [4] is listed as “no observed inhibition”.

B1: Recombinant protein RHAMM-CT (aa. 706–767) (domain or fragment)
chain: RDSYAQLLGHQNLKQKIKHVVKLKDENSQLKSEVSKLRSQLVKRKQNELRLQGELDKLQI
B1: the dissociation constant (Kd) – broadly, a measure of binding affinity in units of concentration – in experiment [5] came out at 32 nM; in experiment [6], 30 nM; in experiment [7] it was 24 nM.
